Our source for the MIC90 and inhibition values is ChEMBL document CHEMBL5532690, “Antitubercular activity of 2-mercaptobenzothiazole derivatives targeting Mycobacterium tuberculosis type II NADH dehydrogenase” (RSC Med Chem, 2024).

The subject of assay [1] is Mycobacterium tuberculosis. As to the kind of experiment: Antitubercular activity against isoniazid-resistant Mycobacterium tuberculosis mc2 8243 measured after 10 days by liquid broth microdilution assay. The assay is classed as functional. As to conditions: mc2 8243, 240 h, time 10 day. The gist of the method:
(§1)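 Broth microdilution in 7H9 with glycerol, ADS and 0.05% tyloxapol, supplemented with L-methionine, L-leucine (50 mg L−1 each), L-arginine (200 mg L−1) and D-pantothenate (24 mg L−1). Inoculum was diluted to OD600 0.005 (1.0 × 10^6 CFU ml−1) and added to two-fold serial dilutions. After 10 days at 37 °C, MIC was the lowest concentration without visible turbidity.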

Assay [2] relates to Mycobacterium tuberculosis. As to the kind of experiment: Antitubercular activity against rifampicin-resistant Mycobacterium tuberculosis mc2 8247 measured after 10 days by liquid broth microdilution assay. Type of assay: functional. As to conditions: mc2 8247, 240 h, time 10 day. The gist of the method: as §1
Assay [3] relates to Mycobacterium tuberculosis. As to the kind of experiment: Antitubercular activity against isoniazid and rifampicin resistant Mycobacterium tuberculosis mc2 8259 measured after 10 days by liquid broth microdilution assay. As to conditions: mc2 8259, 240 h, time 10 day. Type of assay: functional. The procedure, abridged: as §1
Assay [4] deals with Mycobacterium tuberculosis. As to the kind of experiment: Inhibition of NDH-2 in Mycobacterium tuberculosis transformed with pMV762-Peredox-mCherry assessed as change in NADH/NAD+ ratio at 2.5 ug/ml incubated for 24 hrs by fluorimetric assay. As to conditions: dose 2.5 µg/ml.
The subject of assay [5] is Mycobacterium tuberculosis. In words: Inhibition of NDH-2 in Mycobacterium tuberculosis transformed with pMV762-Peredox-mCherry incubated for 24 hrs by fluorimetric assay. The procedure, abridged: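 Peredox-mCherry reporter Mtb was grown in supplemented 7H9 to OD600 0.4–0.6 and inoculated onto compounds, then held at 37 °C for 24 h. Fluorescence was read at ex 400/em 510 nm and ex 587/em 615 nm. The green/red ratio was taken as NADH/NAD+. Triplicates; one-way ANOVA with Dunnett's test.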

For assay [6], the system named is Mycobacterium tuberculosis. In words: Inhibition of NDH-2 in Mycobacterium tuberculosis transformed with pMV762-Peredox-mCherry assessed as change in NADH/NAD+ ratio at 59.16 ug/ml incubated for 24 hrs by fluorimetric assay. As to conditions: dose 59.16 µg/ml.

Values after ≈ are worked out from the molar mass of the structure shown. Active and inactive are the calls of the source. The calls are words filed in the database; no cut-off is given here.

With `O=C(CSc1nc2ccccc2c(=O)[nH]1)NC1CCCCC1`, the MIC90 is 0.125 µg/mL (≈ 0.394 µM) in assay [1], 0.25 µg/mL (≈ 0.788 µM) in assay [2] and 0.125 µg/mL (≈ 0.394 µM) in assay [3].
In the case of `CC(C)/N=c1\cc2n(-c3ccc(Cl)cc3)c3ccccc3nc-2cc1Nc1ccc(Cl)cc1` [CLOFAZIMINE], the inhibition entry in assay [4] was “inactive”.
Consider `CC(C)c1ccc2nc(SCC(=O)NC3CCCCC3)sc2c1`, for which the MIC90 in assay [1], in assay [2] and in assay [3] was 4 µg/mL (≈ 11.5 µM) throughout. In assay [5], the inhibition entry was “Active”.
As to `O=C(CSc1nc2c(Br)cc(F)cc2s1)NC1CCCCC1`, the figures for the MIC90 in assay [1], in assay [2] and in assay [3] were 8 µg/mL (≈ 19.8 µM), 4 µg/mL (≈ 9.92 µM) and 8 µg/mL (≈ 19.8 µM), respectively.
Consider `C=C(C)[C@H]1Cc2c(ccc3c2O[C@@H]2COc4cc(OC)c(OC)cc4[C@@H]2C3=O)O1` [ROTENONE], for which, in assay [6], the inhibition result was “Active”.
Consider `Cc1cc(C)c2nc(SCC(=O)NC3CCCCC3)sc2c1`, for which the MIC90 in assay [1] was 4 µg/mL (≈ 12 µM); in assay [2], 8 µg/mL (≈ 23.9 µM); in assay [3] it was 4 µg/mL (≈ 12 µM). Further, the inhibition entry in assay [5] was “Active”.
On to `NNC(=O)c1ccncc1` [ISONIAZID], for which the MIC90 in assay [1] was greater than 128 µg/mL; in assay [2] it was 0.25 µg/mL (≈ 1.82 µM); in assay [3], greater than 128 µg/mL.
On to `CO[C@H]1/C=C/O[C@@]2(C)Oc3c(C)c(O)c4c(O)c(c(/C=N/N5CCN(C)CC5)c(O)c4c3C2=O)NC(=O)/C(C)=C\C=C\[C@H](C)[C@H](O)[C@@H](C)[C@@H](O)[C@@H](C)[C@H](OC(C)=O)[C@@H]1C` [RIFAMPIN], for which the figures for the MIC90 in assay [1], in assay [2] and in assay [3] were 0.12 µg/mL (≈ 0.146 µM), greater than 128 µg/mL and greater than 128 µg/mL, respectively.
